Our source for the IC50 values is BindingDB's records for doi:10.1016/s0960-894x(02)00170-1 (Kingston University, 2002).

Molecules are shown by their SMILES.

The experiment addresses T1, Steryl-sulfatase (Homo sapiens, UniProt P08842).
T1 sequence (P08842 whole entry): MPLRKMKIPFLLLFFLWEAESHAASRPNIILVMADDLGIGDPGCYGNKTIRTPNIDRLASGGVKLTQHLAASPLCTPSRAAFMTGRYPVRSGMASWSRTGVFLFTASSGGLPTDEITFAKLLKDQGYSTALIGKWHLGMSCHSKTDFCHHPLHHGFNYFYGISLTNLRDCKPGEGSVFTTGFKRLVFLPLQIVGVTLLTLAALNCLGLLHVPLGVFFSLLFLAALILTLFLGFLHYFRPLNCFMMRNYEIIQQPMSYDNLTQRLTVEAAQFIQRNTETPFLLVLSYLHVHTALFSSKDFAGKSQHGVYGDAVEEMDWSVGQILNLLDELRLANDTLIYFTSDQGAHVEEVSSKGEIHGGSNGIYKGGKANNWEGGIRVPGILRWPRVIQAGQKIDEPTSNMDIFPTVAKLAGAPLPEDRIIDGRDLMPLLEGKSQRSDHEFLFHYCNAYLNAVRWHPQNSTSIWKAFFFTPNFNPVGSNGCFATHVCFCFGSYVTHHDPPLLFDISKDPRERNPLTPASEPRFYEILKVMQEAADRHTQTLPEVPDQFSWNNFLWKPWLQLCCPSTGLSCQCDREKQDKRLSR
Nature of the experiment: Compound was evaluated for its inhibitory activity against estrone sulfatase enzyme. The gist of the method: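 They are added to tubes holding [3H]estrone sulfate (300,000 dpm) and inhibitor, which was dried from ethanol under nitrogen. Incubation runs 20 min at 37 °C and is quenched with toluene. Radioactivity in the toluene extract is counted. Triplicates are run alongside no-inhibitor controls and boiled-microsome blanks.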
For the molecule `COC(=O)c1ccc(-c2ccc(OS(N)(=O)=O)cc2)cc1`, the IC50 amounted to 5.2 µM. In other words, the single-digit micromolar range.
In the case of `CCCOC(=O)c1ccc(-c2ccc(OS(N)(=O)=O)cc2)cc1` it was 3.5 µM; in that of `CCCCOC(=O)c1ccc(-c2ccc(OS(N)(=O)=O)cc2)cc1`, 5.8 µM; in that of `CCOC(=O)c1ccc(-c2ccc(OS(N)(=O)=O)cc2)cc1`, 4.2 µM.
Then `N#Cc1ccc(-c2ccc(OS(N)(=O)=O)cc2)cc1`, with 6.7 µM; and `Cc1cc(=O)oc2cc(OS(N)(=O)=O)ccc12` [4-methyl-2-oxo-2H-chromen-7-yl sulfamate], with 10 µM; and `NS(=O)(=O)Oc1ccc(-c2ccccc2)cc1` [Sulfamic acid biphenyl-4-yl ester], with 76.1 µM.

A word on the IC50: it is the concentration that gives 50% inhibition. Lower therefore signals greater potency.
